Measured values of several laboratories.
Protocols differ between the studies behind these lines.
Target: Activin receptor type-2B (ACVR2B, Homo sapiens, UniProt Q13705)

The remaining binding of `CC(=O)N1CCC(c2ccc(C(=O)NC(=N)N)cc2C(F)(F)F)CC1` is reported as 100% (binding; competition with immobilised ligand; 1 µM).
For `N[C@H]1CCN(c2nccc(-c3cnn4ncccc34)n2)C1`, the remaining binding was 93% (binding; competition with immobilised ligand; 1 µM).
`COc1cnc(Nc2cccc(S(N)(=O)=O)c2)nc1N1CCN(c2ccccc2)C(=O)C1` has a remaining binding of 100% (binding; competition with immobilised ligand; 1 µM).
For `O=C(Nc1cccnn1)N1CC(C/C=C/c2cncc(Oc3ccc(C(F)(F)F)cn3)n2)C1`, the remaining binding was 98% (cell-free assay; competition with immobilised ligand; 1 µM).
With `c1cnn2ncc(-c3ccnc(N4CCC45COC5)n3)c2c1` the remaining binding was 90% (binding; 1 µM).
For `c1cncc(-c2cccc(Nc3nccc(NC4CCCCC4)n3)c2)c1`, the remaining binding was 85% (binding; competition with immobilised ligand; 10 µM).
The remaining binding of `CN(C)c1nccc(-c2cnn3ncccc23)n1` is reported as 85% (binding; competition with immobilised ligand; 1 µM).
`FC(F)(F)Oc1cccc(-c2cnc3ccc(-c4ccncc4)nn23)c1` gave a remaining binding of 46% (cell-free assay; competition with immobilised ligand; 5 µM).
For `O=C(c1ccc(Nc2nccc(-c3cc4ccccc4s3)n2)cc1)N1CCC(N2CCCC2)CC1`, the remaining binding was 88% (binding; competition with immobilised ligand; 1 µM).
With `CN(C)c1ncc(F)c(-c2cnn3ncccc23)n1` the remaining binding was 95% (binding; competition with immobilised ligand; 1 µM).
`Cc1nc(C2CCN(C(=O)c3ccc(OC(F)(F)F)cc3N)CC2)c2ncc(N3CCN(C)CC3)cc2n1` has a remaining binding of 100% (cell-free assay; competition with immobilised ligand; 1 µM).
`O=C(c1ccc(Nc2ncc(Cl)c(-c3ccc(Cl)s3)n2)cc1)N1CCC(N2CCCC2)CC1` gave a remaining binding of 77% (binding; competition with immobilised ligand; 1 µM).
The remaining binding of `COc1cc(-c2cn(C3CCc4ccccc4N(CC(F)(F)F)C3=O)nn2)ccc1-n1ccc(C)n1` (centres unmarked) is reported as 100% (binding; competition with immobilised ligand; 1 µM).
For `O=C(NCC1CCOCC1)c1n[nH]cc1NC(=O)c1c(F)cccc1F`, the remaining binding was 98% (binding; competition with immobilised ligand; 1 µM).
The remaining binding of `Cc1cnn2ncc(-c3ccnc(N(C)C)n3)c2c1` is reported as 100% (binding; competition with immobilised ligand; 1 µM).
`O=C(c1ccc(Nc2ncc(Cl)c(-c3cc4ccccc4s3)n2)cc1)N1CCC(N2CCCC2)CC1` gave a remaining binding of 53% (binding; competition with immobilised ligand; 1 µM).
With `CN(C)C(=O)Cn1cc(-c2nc(C3(c4ccc(-c5cnc(N)nc5)cc4)CC3)no2)cn1` the remaining binding was 96% (binding; competition with immobilised ligand; 1 µM).
`C[C@@H]1CCN(c2nccc(-c3cnn4ncccc34)n2)C1` has a remaining binding of 100% (binding; 1 µM).
For `O=C1CCc2cc(Nc3cc(OC4CCOCC4)c([N+](=O)[O-])cc3Cl)ccc2N1`, the remaining binding was 89% (cell-free assay; competition with immobilised ligand; 1 µM).
`CCN1CCN(Cc2ccc(C(=O)Nc3ccc(C)c(Oc4ccc5c(c4)CC(=O)N5)c3)cc2C(F)(F)F)CC1` gave a remaining binding of 100% (binding; competition with immobilised ligand; 1 µM).
